ChEMBL document CHEMBL1667773, “Synthesis and antifungal activity of furo[2,3-f]quinolin-5-ols” (2011)
Values after ≈ are worked out from the molar mass of the structure shown.

Columns and labels:
Aspergillus flavus = assay: Antifungal activity against Aspergillus flavus KCCM 11899 after 2 days by twofold broth dilution method; assay type: functional; conditions: KCCM 11899, 48 h
Outline: (§1)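 Twofold broth dilution in modified Sabouraud dextrose broth. Inoculum about 1 × 10⁵ cells/mL. Incubated at 37 °C and read after two days. MIC taken as the lowest concentration of agent tested, with fluconazole and 5-fluorocytosine as reference agents.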

Candida tropicalis = assay: Antifungal activity against Candida tropicalis KCCM 50662 after 1 day by twofold broth dilution method; assay type: functional; conditions: KCCM 50662, 24 h
Outline: (§2)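 Candida strains were tested by twofold serial broth dilution in modified Sabouraud dextrose broth at roughly 1 × 10⁵ cells/mL, held at 37 °C and read after one day. MIC was taken as the lowest agent concentration, against fluconazole and 5-fluorocytosine standards.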

Cryptococcus neoformans = assay: Antifungal activity against Cryptococcus neoformans KCCM 50564 after 1 day by twofold broth dilution method; conditions: KCCM 50564, 24 h
Candida albicans = assay: Antifungal activity against Candida albicans KCCM 50235 after 1 day by twofold broth dilution method; assay type: functional; conditions: KCCM 50235, 24 h; outline: as §2
Pichia kudriavzevii = assay: Antifungal activity against Candida krusei KCCM 11655 after 1 day by twofold broth dilution method; assay type: functional; conditions: KCCM 11655, 24 h; outline: as §2
Aspergillus niger = assay: Antifungal activity against Aspergillus niger KCTC 1231 after 2 days by twofold broth dilution method; assay type: functional; conditions: KCTC 1231, 48 h; outline: as §1

SMILES | MIC (Aspergillus flavus) | MIC (Candida tropicalis) | MIC (Cryptococcus neoformans) | MIC (Candida albicans) | MIC (Pichia kudriavzevii) | MIC (Aspergillus niger)
CCOC(=O)c1c(N)oc2c1c(Sc1cccc(C)c1)c(O)c1ncccc12 | 12.5 µg/mL (≈ 31.7 µM) | 25 µg/mL (≈ 63.4 µM) | 3.2 µg/mL (≈ 8.11 µM) | 12.5 µg/mL (≈ 31.7 µM) | 25 µg/mL (≈ 63.4 µM) | 25 µg/mL (≈ 63.4 µM)
CCOC(=O)c1c(N)oc2c1c(Sc1ccc(Br)cc1)c(O)c1ncccc12 | 0.8 µg/mL (≈ 1.74 µM) | 0.8 µg/mL (≈ 1.74 µM) | 25 µg/mL (≈ 54.4 µM) | 1.6 µg/mL (≈ 3.48 µM) | 1.6 µg/mL (≈ 3.48 µM) | 1.6 µg/mL (≈ 3.48 µM)
COC(=O)c1c(N)oc2c1c(C)c(O)c1ncccc12 | 3.2 µg/mL (≈ 11.8 µM) | 6.3 µg/mL (≈ 23.1 µM) | 25 µg/mL (≈ 91.8 µM) | 0.8 µg/mL (≈ 2.94 µM) | 25 µg/mL (≈ 91.8 µM) | 12.5 µg/mL (≈ 45.9 µM)
CCOC(=O)c1c(N)oc2c1c(SCC)c(O)c1ncccc12 | 6.3 µg/mL (≈ 19 µM) | 25 µg/mL (≈ 75.2 µM) | > 50 µg/mL | 50 µg/mL (≈ 150 µM) | > 50 µg/mL | 25 µg/mL (≈ 75.2 µM)
OC(Cn1cncn1)(Cn1cncn1)c1ccc(F)cc1F [FLUCONAZOLE] | 25 µg/mL (≈ 81.6 µM) | 6.3 µg/mL (≈ 20.6 µM) | 6.3 µg/mL (≈ 20.6 µM) | 50 µg/mL (≈ 163 µM) | 12.5 µg/mL (≈ 40.8 µM) | 12.5 µg/mL (≈ 40.8 µM)
CCOC(=O)c1c(N)oc2c1c(Sc1ccc(F)cc1)c(O)c1ncccc12 | 6.3 µg/mL (≈ 15.8 µM) | 50 µg/mL (≈ 125 µM) | 50 µg/mL (≈ 125 µM) | 50 µg/mL (≈ 125 µM) | 50 µg/mL (≈ 125 µM) | 50 µg/mL (≈ 125 µM)
CCOC(=O)c1c(N)oc2c1c(Br)c(O)c1ncccc12 | 6.3 µg/mL (≈ 17.9 µM) | 6.3 µg/mL (≈ 17.9 µM) | 25 µg/mL (≈ 71.2 µM) | 12.5 µg/mL (≈ 35.6 µM) | 6.3 µg/mL (≈ 17.9 µM) | 6.3 µg/mL (≈ 17.9 µM)
Nc1nc(=O)[nH]cc1F [FLUCYTOSINE] | 1.6 µg/mL (≈ 12.4 µM) | 3.2 µg/mL (≈ 24.8 µM) | 6.3 µg/mL (≈ 48.8 µM) | 3.2 µg/mL (≈ 24.8 µM) | 3.2 µg/mL (≈ 24.8 µM) | 3.2 µg/mL (≈ 24.8 µM)
CCOC(=O)c1c(N)oc2c1c(SC)c(O)c1ncccc12 | 50 µg/mL (≈ 157 µM) | 12.5 µg/mL (≈ 39.3 µM) | 6.3 µg/mL (≈ 19.8 µM) | 12.5 µg/mL (≈ 39.3 µM) | 50 µg/mL (≈ 157 µM) | 50 µg/mL (≈ 157 µM)
CCOC(=O)c1c(N)oc2c1c(Sc1ccc(C)cc1)c(O)c1ncccc12 | 50 µg/mL (≈ 127 µM) | 12.5 µg/mL (≈ 31.7 µM) | 12.5 µg/mL (≈ 31.7 µM) | 6.3 µg/mL (≈ 16 µM) | 50 µg/mL (≈ 127 µM) | 3.2 µg/mL (≈ 8.11 µM)
CCOC(=O)c1c(N)oc2c1c(Sc1ccc(C)c(C)c1)c(O)c1ncccc12 | 6.3 µg/mL (≈ 15.4 µM) | 12.5 µg/mL (≈ 30.6 µM) | 12.5 µg/mL (≈ 30.6 µM) | 25 µg/mL (≈ 61.2 µM) | 25 µg/mL (≈ 61.2 µM) | 12.5 µg/mL (≈ 30.6 µM)
CCOC(=O)c1c(N)oc2c1c(C)c(O)c1ncccc12 | 12.5 µg/mL (≈ 43.7 µM) | 25 µg/mL (≈ 87.3 µM) | 12.5 µg/mL (≈ 43.7 µM) | 6.3 µg/mL (≈ 22 µM) | 25 µg/mL (≈ 87.3 µM) | > 50 µg/mL
CCOC(=O)c1c(N)oc2c1c(Cl)c(O)c1ncccc12 | > 50 µg/mL | 50 µg/mL (≈ 163 µM) | 25 µg/mL (≈ 81.5 µM) | > 50 µg/mL | 6.3 µg/mL (≈ 20.5 µM) | > 50 µg/mL
CCOC(=O)c1c(N)oc2c1c(Sc1ccccc1)c(O)c1ncccc12 | 3.2 µg/mL (≈ 8.41 µM) | 1.6 µg/mL (≈ 4.21 µM) | 25 µg/mL (≈ 65.7 µM) | 3.2 µg/mL (≈ 8.41 µM) | 3.2 µg/mL (≈ 8.41 µM) | 3.2 µg/mL (≈ 8.41 µM)
Nc1ccc(O)c2ncccc12 | > 50 µg/mL | 50 µg/mL (≈ 312 µM) | > 50 µg/mL | 50 µg/mL (≈ 312 µM) | > 50 µg/mL | 50 µg/mL (≈ 312 µM)
CCOC(=O)c1c(N)oc2c1c(Sc1ccc(O)cc1)c(O)c1ncccc12 | 25 µg/mL (≈ 63.1 µM) | 6.3 µg/mL (≈ 15.9 µM) | 12.5 µg/mL (≈ 31.5 µM) | 12.5 µg/mL (≈ 31.5 µM) | 25 µg/mL (≈ 63.1 µM) | 3.2 µg/mL (≈ 8.07 µM)
CCOC(=O)c1c(N)oc2c1c(Sc1ccc(F)c(F)c1)c(O)c1ncccc12 | 1.6 µg/mL (≈ 3.84 µM) | 1.6 µg/mL (≈ 3.84 µM) | 50 µg/mL (≈ 120 µM) | 0.8 µg/mL (≈ 1.92 µM) | 1.6 µg/mL (≈ 3.84 µM) | 1.6 µg/mL (≈ 3.84 µM)
CCOC(=O)c1c(N)oc2c1c(Sc1cccc(Cl)c1)c(O)c1ncccc12 | 12.5 µg/mL (≈ 30.1 µM) | 12.5 µg/mL (≈ 30.1 µM) | 1.6 µg/mL (≈ 3.86 µM) | 6.3 µg/mL (≈ 15.2 µM) | 6.3 µg/mL (≈ 15.2 µM) | 3.2 µg/mL (≈ 7.71 µM)
CCOC(=O)c1c(N)oc2c1c(Sc1ccc(Cl)cc1)c(O)c1ncccc12 | 3.2 µg/mL (≈ 7.71 µM) | 0.8 µg/mL (≈ 1.93 µM) | 25 µg/mL (≈ 60.3 µM) | 0.8 µg/mL (≈ 1.93 µM) | 1.6 µg/mL (≈ 3.86 µM) | 3.2 µg/mL (≈ 7.71 µM)
CCOC(=O)c1c(N)oc2c1c(Sc1cccc(F)c1)c(O)c1ncccc12 | 12.5 µg/mL (≈ 31.4 µM) | 50 µg/mL (≈ 125 µM) | 50 µg/mL (≈ 125 µM) | 50 µg/mL (≈ 125 µM) | 50 µg/mL (≈ 125 µM) | 25 µg/mL (≈ 62.7 µM)
COC(=O)c1c(N)oc2c1c(Br)c(O)c1ncccc12 | 25 µg/mL (≈ 74.2 µM) | 6.3 µg/mL (≈ 18.7 µM) | 12.5 µg/mL (≈ 37.1 µM) | 50 µg/mL (≈ 148 µM) | 25 µg/mL (≈ 74.2 µM) | 25 µg/mL (≈ 74.2 µM)
CCOC(=O)c1c(N)oc2c1c(Sc1ccc(OC)cc1)c(O)c1ncccc12 | 12.5 µg/mL (≈ 30.5 µM) | 6.3 µg/mL (≈ 15.3 µM) | 25 µg/mL (≈ 60.9 µM) | 6.3 µg/mL (≈ 15.3 µM) | 6.3 µg/mL (≈ 15.3 µM) | 3.2 µg/mL (≈ 7.8 µM)
Cc1ccc2cccnc2c1[N+](=O)[O-] | > 50 µg/mL | > 50 µg/mL | 50 µg/mL (≈ 266 µM) | > 50 µg/mL | > 50 µg/mL | > 50 µg/mL
